Screens: PubChem BioAssay, several laboratories
This is a sample that favours compounds with a hit; in the whole collection about 2.8% have one here.
JMJD2C inh: human JMJD2C demethylase inhibition | AID 2099 | 330,000 compounds, 0.069% hits | Q9H3R0 | inhibition, % at 2.35 µM | GST-JMJD2C(1-420) H3K9me3 demethylation, DELFIA europium;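 active = more than half of a compound's replicate wells show inhibition beyond 50%, single wells judged on their own value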;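 note: signal counts dimethyl H3K9 product captured on neutravidin plate; 0% = median of DMSO wells and 100% = 0.3 times that DMSO median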
T cell HTS: T cell immune modulation candidate | 330,000 compounds, 0.068% hits | 2C CD8+ T cell-vesicle binding, flow cytometry; active compounds read low | response (vesicle binding), % at 7 µM | AID 2052;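 active = response, share of CD8 T cells binding vesicles, and their 90th percentile fluorescence all below set limits, cut at about 80% in these data, passing the limit was not always enough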;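 note: values below 100% mean blocked vesicle binding to the CD8+ T cells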
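incubation = binding step 1.5 h, 37 °C, antibody labelling 20 min, ice | test system = 2C mouse CD8+ T cells | read-out basis = percent CD8+ FL2 mean versus row control | controls = Peptide-free naked vesicles (low) and QL9 vesicles with 0.7% DMSO vehicle (high) | detection = flow cytometry of vesicle-bound cells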
Rtt109 Vps75: inhibitors of Candida albicans Rtt109/Vps75 histone acetyltransferase; AID 540336; purified Rtt109/Vps75, ThioGlo CoA-SH fluorescence, 4 h; inhibition, % at 34.9 µM; 330,000 compounds, 0.16% hits; Q5AAJ8;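 active = inhibition of at least 50% in every replicate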
Target sequence (Q5AAJ8 whole entry, looked up): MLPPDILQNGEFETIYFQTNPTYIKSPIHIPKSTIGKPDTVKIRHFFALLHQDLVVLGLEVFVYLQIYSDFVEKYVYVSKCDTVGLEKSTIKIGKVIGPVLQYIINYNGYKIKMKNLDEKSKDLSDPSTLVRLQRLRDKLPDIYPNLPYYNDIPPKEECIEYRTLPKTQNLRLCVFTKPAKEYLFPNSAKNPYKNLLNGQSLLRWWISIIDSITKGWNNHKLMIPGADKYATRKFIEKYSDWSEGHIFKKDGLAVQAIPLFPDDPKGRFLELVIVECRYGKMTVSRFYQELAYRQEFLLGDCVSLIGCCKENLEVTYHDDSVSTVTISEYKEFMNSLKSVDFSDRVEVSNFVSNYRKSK
NR3A LBD binder: modulates the human NR3A ligand-binding domain; 340,000 compounds, 2.5% hits; Tm shift relative to glycine control, % at 25 µM; NR3A LBD differential scanning fluorimetry, Tm shift; 0% = protein alone, 100% = glycine-bound protein;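 active = melting temperature shift of at least 10% of the positive control shift, at one fixed dose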
* hit, by the source's call; i = inactive; . = no result shown.

SMILES	JMJD2C inh	T cell HTS	Rtt109 Vps75	NR3A LBD binder
Cc1ccc(C(=O)Nc2ccc(Nc3ccccc3)cc2)cc1Br	-19.7	544.4	.	25.5*
NC(=O)c1ccc(N=Nc2c(O)c3ccccc3[nH]c2=O)cc1	-2.1	141.3	.	.
Nc1nc(Nc2ccccc2)nc(NCc2ccco2)c1[N+](=O)[O-]	3.9	299.0	11.3	-8.0
CC(C)(C)NS(=O)(=O)c1ccc2nc(NC(=O)c3ccc(N4C(=O)CCC4=O)cc3)sc2c1	-9.8	914.5	.	0.5
NS(=O)(=O)c1cccc(NC(=O)COC(=O)c2ccc(S(=O)(=O)N3CCOCC3)cc2)c1	.	.	-0.3	0.2
CCCc1c(C(=O)N/N=C/c2ccc(OC)c(OCc3ccccc3)c2)nnn1-c1nonc1N	-17.4	393.0	-3.7	37.1*
Cc1ccsc1C(=O)Nc1ccc(C(=O)O)cc1	-11.1	368.2	1.5	-0.2
CSc1ccccc1C(=O)Nc1ccc(C)c(C)c1	101.8*	409.5	11.6	1.8
O=C(O)C1C2C=CC(C2)C1C(=O)OC1CC2CCC1C2 (stereo unspecified)	1.6	544.1	.	13.7*
O=c1ccc(/C=C/c2ccccc2)nn1Cc1ccc(F)cc1	-21.8	184.9	-10.1	-6.2
CCN(C(=O)CN1C(=O)NC2(CCc3ccccc32)C1=O)C1CCCCC1 (stereo unspecified)	3.2	680.9	1.5	-1.9
COc1ccccc1C(=O)N/C(=C\c1cn(S(=O)(=O)N(C)C)c2ccccc12)C(=O)NCCN1CCOCC1	1.0	323.3	2.6	-1.6
CCCCS(=O)(=O)CC(COc1ccccc1)OC(=O)c1ccccc1 (stereo unspecified)	16.5	419.7	0.1	13.6*
CCCN1C(=O)/C(=C\c2ccncc2)SC1=Nc1ccccc1	0.0	314.5	-4.5	8.6
N#CC1=C(SCC(=O)NC2CC2)NC(=O)C(C#N)C12CCCCC2 (stereo unspecified)	-2.7	240.1	-11.7	0.0
COC(=O)/C=C1\SC(=NC(=O)c2cccc([N+](=O)[O-])c2)NC1=O	-14.4	230.5	-7.9	13.4*
COc1ccc2c(c1)cc(C(=O)N/N=C/c1c(O)c(C(=O)O)cc3ccccc13)n2C	3.9	470.5	-9.1	11.2*
Cc1ccc(NC(=O)c2cc3c(s2)CCCC3)cc1S(=O)(=O)Nc1ccccc1Cl	8.4	0.0	-4.1	17.6*
CC(C)(C)Nc1nc2nonc2nc1NC(C)(C)C	9.6	0.0*	-6.0	-2.5
O=[N+]([O-])c1ccc2nc(-c3ccncc3)[nH]c2c1	1.5	299.2	-5.6	1.2
O=C(O)c1sccc1S(=O)(=O)N1CCOCC1	-11.3	i	3.0	10.6*
C#CC1(O)CCC2C3CCc4cc(O)cc(C)c4C3CCC21C (stereo unspecified)	.	.	-2.4	-4.8
O=C(/C=C/c1cccnc1)c1ccc(NC(=O)c2cccc(Br)c2)cc1	2.1	144.0	6.0	26.4*
Nc1nc(/C=C/c2ccc(F)cc2)nc(-c2ccccc2O)n1	-0.5	627.5	22.7	16.1*
CN(C(=O)COC(=O)c1ccccc1Nc1ccccc1)c1c(N)n(Cc2ccccc2)c(=O)[nH]c1=O	-6.0	217.5	-4.8	23.5*
SMILES	JMJD2C inh	T cell HTS	Rtt109 Vps75	NR3A LBD binder
O=C(/C=C/c1ccco1)NC(=S)Nc1nc(-c2ccc(Cl)cc2)cs1	-2.6	244.7	-2.2	129.1*
Cc1ccc(C(=O)NCC(=O)N(C)CC(=O)Nc2ccccc2Br)s1	-4.1	227.9	14.6	-0.3
Cc1ccc(C(=O)/C=C/Nc2ccc3c(c2)OCO3)cc1	-5.1	105.4	-7.0	17.4*
Cc1cccc(C(=O)Nc2nc(C)c(C(=O)Nc3ccc4c(c3)CCC4)s2)c1	1.2	240.1	-11.7	28.1*
O=C(CCC(=O)N1CCN(Cc2ccccc2)CC1)Nc1nnc(C2CCCCC2)s1	-2.3	266.9	11.9	0.0
COc1ccc(Cl)cc1NC(=O)CN(C)C(=O)Cn1cnc2c1c(=O)n(C)c(=O)n2C	4.8	216.9	4.8	1.3
COc1ccc(NC(=O)COc2ccc(C)cc2)c([N+](=O)[O-])c1	0.2	327.9	.	12.8*
O=C(NNc1c2ccccc2nc2ccccc12)c1ccc(O)cc1O	6.8	234.2	6.6	8.9
CNC(=O)/C(C#N)=C/c1c(N(Cc2ccccc2)Cc2ccccc2)nc2c(C)cccn2c1=O	10.2	205.1	-1.3	-4.2
COc1ccc(NC(=S)Nc2cc(C)[nH]n2)cc1Cl	20.0	237.3	1.8	12.1*
CC(=O)N1CCN(c2ccccc2NC(=O)COc2cc(C)cc(C)c2)CC1	-1.4	331.4	-10.2	-0.2
CCOC(=O)CN1C(c2ccc(O)cc2)Nc2ccc(Br)cc2C1c1ccccc1 (stereo unspecified)	-28.1	127.6	33.9	19.5*
COc1ccc(NC(=O)Cc2c(C)n(C(=O)c3ccc(Cl)cc3)c3ccc(OC)cc23)cc1	-2.3	275.6	1.5	-19.2
O=C(COC(=O)c1ccccc1)Nc1ccccc1Br	5.6	119.6	-4.5	-3.3
Cc1noc(C)c1NC(=O)N(C)C[C@@H]1Oc2ccc(NC(=O)Cc3cn(C)c4ccccc34)cc2CC(=O)N([C@H](C)CO)C[C@@H]1C	6.0	248.4	0.1	0.6
CCN(CC)C(=O)[C@H]1C[C@H](CC(=O)NC/C=C(\C)CCC=C(C)C)C(=O)N2CCc3c([nH]c4cc(CCC(=O)N(C)C)ccc34)[C@]12C	.	.	2.6	-2.6
O=C(c1ccoc1)N1CCC(CO)(CCc2ccccc2)CC1	7.6	892.2	3.0	-0.1
O=C(Nc1cccc(C(=O)N2CCOCC2)c1)c1cccnc1	1.4	453.6	-1.9	10.5*
CCc1ccc(NC(=O)C(C)OC(=O)c2cc(=O)[nH]c3ccc(S(=O)(=O)Nc4ccc(F)cc4)cc23)cc1 (stereo unspecified)	-2.2	613.4	4.2	13.2*
Cc1cccc(NC(=O)C2CCCN(S(=O)(=O)c3cccs3)C2)c1C (stereo unspecified)	-5.1	168.1	5.0	-1.3
CC(=O)Nc1ccc(NC(=O)CSc2nc(N)c(NC(=O)c3ccccc3F)c(=O)[nH]2)cc1	-6.0	229.1	-9.2	0.2
CN1OC[C@@H]2CN(Cc3ccccc3)[C@H](c3cccc(-c4ccc(C#N)cc4)c3)C[C@@H]21	.	.	8.5	0.3
CCN1C(=O)C(CC(=O)Nc2ccccc2Cl)N(NC(=O)c2cccc(F)c2)C1=S (stereo unspecified)	-1.0	345.2	4.8	-1.6
Oc1cccc(-c2nc3ccc4ccccc4c3c3c2CCC3)c1	2.4	193.2	2.2	12.1*
O=C(Nc1nc(-c2ccccn2)cs1)c1ccc(Br)s1	-5.8	252.7	4.5	26.1*
SMILES	JMJD2C inh	T cell HTS	Rtt109 Vps75	NR3A LBD binder
O=C(O)/C=C/c1ccc(Oc2ncccn2)cc1	1.3	210.6	10.8	0.9
CC(=O)Nc1ccc(S(=O)(=O)Nc2cccc(C(=O)NC(C)(C)C)c2)cc1	-3.9	388.7	0.7	12.5*
O=C1c2cccc3cc([N+](=O)[O-])cc(c23)C(=O)N1c1nncs1	0.1	190.0	-10.5	2.5
CC(=O)Nc1cccc(NC(=S)Nc2ccc(F)c(Cl)c2)c1	7.3	259.9	6.1	12.3*
Cc1ccnc(Nc2nc(-c3ccc(O)cc3O)cs2)c1	-5.2	530.4	-1.3	40.0*
CC(C)(C)CC(C)(C)NC(=S)Nc1ccc(S(=O)(=O)N2CCOCC2)cc1	8.2	54.9	6.8	22.1*
CSc1ccccc1C(=O)Nc1cc(C)cc(C)c1	1.4	166.4	8.7	-0.6
Fc1ccc(F)c(C2=NNC(=Nc3ccccc3F)SC2)c1	13.7	371.1	2.6	1.0
